{"source": "paper PMC2740399", "about": "(American Journal of Physiology - Cell Physiology, 2009)", "key": {"HA-tagged h.XGnRHR [1]": {"system": "HA-tagged h.XGnRHR", "assay": "Internalization of anti-HA preloaded receptor", "format": "cell-based, human/Xenopus laevis", "settings": "HeLa, 60 min, 37°C; for block of GnRH-stimulated internalization: antagonist 10^−7 M with GnRH 10^−9 M"}, "A261K.h.XGnRHR": {"system": "A261K.h.XGnRHR", "assay": "Cell surface expression of A261K.h.XGnRHR", "format": "cell-based, human/Xenopus laevis", "settings": "HeLa; 18 h, 10^−7 M IN3"}, "[2]": {"system": "GnRHR point mutants that cause hypogonadotropic hypogonadism", "settings": "cited from earlier work"}, "HA-tagged hGnRHR [3]": {"biological_target": "T1, HA-tagged hGnRHR (Homo sapiens, UniProt P30968)", "T1 sequence (P30968 1-328)": "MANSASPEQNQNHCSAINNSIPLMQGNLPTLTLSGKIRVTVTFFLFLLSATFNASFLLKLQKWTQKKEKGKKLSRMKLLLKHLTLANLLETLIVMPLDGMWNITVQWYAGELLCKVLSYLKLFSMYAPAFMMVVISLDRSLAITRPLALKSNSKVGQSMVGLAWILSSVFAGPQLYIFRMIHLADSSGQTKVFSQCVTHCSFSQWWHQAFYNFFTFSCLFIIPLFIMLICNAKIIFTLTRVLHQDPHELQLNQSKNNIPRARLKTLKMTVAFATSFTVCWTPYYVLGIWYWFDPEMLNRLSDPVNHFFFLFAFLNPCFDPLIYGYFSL", "assay": "Whole cell expression of HA-hGnRHR", "format": "cell-based", "settings": "HeLa; 18 h, 10^−7 M; not shown"}, "HA-tagged XGnRHR [4]": {"system": "HA-tagged XGnRHR", "assay": "Cell surface expression of HA-XGnRHR", "format": "cell-based, Xenopus laevis", "settings": "HeLa"}, "A261K.hGnRHR": {"system": "A261K.hGnRHR", "assay": "Cell surface expression of A261K.hGnRHR", "format": "cell-based, human", "settings": "HeLa; 18 h, 10^−7 M IN3"}, "[5]": {"biological_target": "T2, HA-tagged h.XGnRHR (hGnRHR with added XGnRHR COOH tail) (Homo sapiens, UniProt P30968)", "T2 sequence (P30968 1-328)": "T1 sequence (P30968 1-328)", "assay": "Cell surface expression / PCSE of HA-h.XGnRHR after 18 h ligand exposure", "format": "cell-based, human/Xenopus laevis", "settings": "HeLa"}, "HA-tagged h.XGnRHR [6]": {"system": "HA-tagged h.XGnRHR", "assay": "Whole cell expression of HA-h.XGnRHR", "format": "cell-based, human/Xenopus laevis", "settings": "HeLa; 18 h, 10^−7 M; not shown"}, "wild-type GnRHR": {"system": "wild-type GnRHR", "settings": "cited from earlier work"}, "HA-tagged hGnRHR [7]": {"biological_target": "T1, HA-tagged hGnRHR", "assay": "Cell surface expression / PCSE of HA-hGnRHR after 18 h ligand exposure", "format": "cell-based", "settings": "HeLa"}, "HA-tagged mGnRHR [8]": {"biological_target": "T3, HA-tagged mGnRHR (Mus musculus, UniProt Q01776)", "T3 sequence (Q01776 1-327)": "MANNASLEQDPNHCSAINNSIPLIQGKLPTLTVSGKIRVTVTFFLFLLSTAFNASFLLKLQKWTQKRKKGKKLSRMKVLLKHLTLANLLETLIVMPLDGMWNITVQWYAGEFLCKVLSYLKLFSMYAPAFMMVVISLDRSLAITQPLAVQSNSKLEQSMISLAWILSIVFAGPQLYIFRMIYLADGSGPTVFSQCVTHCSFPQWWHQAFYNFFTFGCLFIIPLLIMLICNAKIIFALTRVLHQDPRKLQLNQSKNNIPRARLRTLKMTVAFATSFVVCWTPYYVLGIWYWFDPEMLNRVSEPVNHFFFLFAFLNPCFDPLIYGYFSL", "assay": "Internalization of anti-HA preloaded receptor", "format": "cell-based", "settings": "HeLa, 60 min, 37°C; for block of GnRH-stimulated internalization: antagonist 10^−7 M with GnRH 10^−9 M"}, "HA-tagged XGnRHR [9]": {"system": "HA-tagged XGnRHR", "assay": "Trafficking, anti-HA loading with agonist present", "format": "cell-based, Xenopus laevis", "settings": "HeLa; 10^−7 M GnRH II with anti-HA, 0–60 min, 37°C"}, "HA-tagged mGnRHR [10]": {"biological_target": "T3, HA-tagged mGnRHR", "assay": "Cell surface expression of HA-mGnRHR", "format": "cell-based", "settings": "HeLa, 10^−7 M GnRH, 37°C"}, "HA-tagged h.XGnRHR [11]": {"system": "HA-tagged h.XGnRHR", "assay": "Trafficking, anti-HA loading with agonist present", "format": "cell-based, human/Xenopus laevis", "settings": "HeLa; 10^−7 M GnRH with anti-HA, 0–60 min, 37°C"}, "HA-A261K h.XGnRHR": {"system": "HA-A261K h.XGnRHR", "assay": "Internalization of anti-HA preloaded receptor", "format": "cell-based, human/Xenopus laevis", "settings": "HeLa, 60 min, 37°C", "method_in_brief": "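HeLa cells transduced day after plating with adenovirus (1–3 pfu/nl, 6 h) carrying exofacially HA-tagged, G protein-uncoupled receptor; assayed next day. Surface receptors prelabelled 60 min with mouse anti-HA (1:200) in DMEM/2% BSA at ~21°C, washed, then treated at 37°C. Cells were fixed, permeabilized, given Alexa 488 secondary plus DAPI, and stained inclusions quantified by automated ×10 imaging. Data are 3–4 wells.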"}, "HA-A261K-h.XGnRHR": {"system": "HA-A261K-h.XGnRHR", "assay": "Trafficking, anti-HA loading with agonist present", "format": "cell-based, human/Xenopus laevis", "settings": "HeLa; 10^−7 M GnRH with anti-HA, 0–60 min, 37°C"}, "[12]": {"settings": "10^−7 M IN3, fluorescence immunohistochemistry, automated imaging"}}, "data": [{"molecule": "Cc1cc(C)cc(-c2[nH]c3ccc(C(C)(C)C(=O)N4CC5CCC4CC5)cc3c2[C@H](C)CNCCc2ccncc2)c1", "note": "[IN3, (2S)-2-[5-[2-(2-azabicyclo[2.2.2]oct-2-yl)-1,1-dimethy-2-oxoethyl]-2-(3,5-dimethylphenyl)-1H-indol-3-yl]-N-(2-pyridin-4-ylethyl)propan-1-amine]", "values": [{"measurement": "block of GnRH-stimulated internalization", "setting": "HA-tagged h.XGnRHR [1]", "value": "blocked"}, {"measurement": "effect of IN3 on cell surface expression", "setting": "A261K.h.XGnRHR", "value": "pronounced increase"}, {"measurement": "rescue of signaling", "setting": "[2]", "value": "“rescues” signaling via most of these mutants"}, {"measurement": "whole cell expression (effect of ligand)", "setting": "HA-tagged hGnRHR [3]", "value": "no measurable effect"}, {"measurement": "cell surface expression after preincubation (effect of IN3)", "setting": "HA-tagged XGnRHR [4]; 18 h preincubation, 10^−7 M IN3, not shown", "value": "did not alter expression"}, {"measurement": "effect of IN3 on cell surface expression", "setting": "A261K.hGnRHR", "value": "pronounced increase"}, {"measurement": "cell surface expression (effect of ligand)", "setting": "[5]; [12]", "value": "greatly increased"}, {"measurement": "PCSE (proportional cell surface expression)", "setting": "[5]; 10^−7 M, increased from 6.3% (control), n = 3 experiments", "value": 17.6, "unit": "%"}, {"measurement": "whole cell expression (effect of ligand)", "setting": "HA-tagged h.XGnRHR [6]", "value": "no measurable effect"}, {"measurement": "signaling via wild-type GnRHR", "setting": "wild-type GnRHR", "value": "increases signaling"}, {"measurement": "cell surface expression (effect of ligand)", "setting": "HA-tagged hGnRHR [7]; [12]", "value": "greatly increased"}, {"measurement": "PCSE (proportional cell surface expression)", "setting": "HA-tagged hGnRHR [7]; 10^−7 M, increased from 1.6% (control), n = 3 experiments", "value": 11, "unit": "%"}, {"measurement": "PCSE increase", "setting": "HA-tagged hGnRHR [7]; 10^−7 M, vs control, 'almost 7-fold'", "value": "~7", "unit": "fold"}, {"measurement": "block of GnRH-stimulated internalization", "setting": "HA-tagged mGnRHR [8]", "value": "blocked"}]}, {"molecule": "(His^5, Trp^7, Tyr^8)GnRH [GnRH II]", "values": [{"measurement": "inclusion count (effect of agonist)", "setting": "HA-tagged XGnRHR [9]", "value": "increased"}, {"measurement": "time to maximal effect on cell surface expression", "setting": "HA-tagged XGnRHR [4]; 10^−7 M GnRH II, 37°C", "value": 120, "unit": "min"}, {"measurement": "time to significant reduction in cell surface expression", "setting": "HA-tagged XGnRHR [4]; 10^−7 M GnRH II, 37°C", "value": 10, "unit": "min"}, {"measurement": "reduction in cell surface expression", "setting": "HA-tagged XGnRHR [4]; 10^−7 M GnRH II, 37°C, data with and without IN3 pretreatment pooled", "value": "rapid reduction"}]}, {"molecule": "cetrorelix", "values": [{"measurement": "block of GnRH-stimulated internalization", "setting": "HA-tagged h.XGnRHR [1]", "value": "blocked"}, {"measurement": "internalization (effect of peptide antagonist alone)", "setting": "HA-tagged h.XGnRHR [1]; cetrorelix 10^−7 M", "value": "not increased by a peptide antagonist"}, {"measurement": "block of GnRH-stimulated internalization", "setting": "HA-tagged mGnRHR [8]", "value": "blocked"}, {"measurement": "internalization (effect of peptide antagonist alone)", "setting": "HA-tagged mGnRHR [8]; cetrorelix 10^−7 M", "value": "not increased by a peptide antagonist"}]}, {"molecule": "gonadotropin-releasing hormone [GnRH]", "values": [{"measurement": "internalization (effect of 10^−9 M GnRH)", "setting": "HA-tagged h.XGnRHR [1]; 10^−9 M GnRH", "value": "increased"}, {"measurement": "reduction in cell surface expression, IN3-pretreated cells", "setting": "HA-tagged mGnRHR [10]; after 18 h 10^−7 M IN3", "value": "pronounced reduction"}, {"measurement": "reduction in cell surface expression", "setting": "HA-tagged mGnRHR [10]; no IN3 pretreatment", "value": "reduced expression"}, {"measurement": "inclusion count (effect of agonist)", "setting": "HA-tagged h.XGnRHR [11]", "value": "increased"}, {"measurement": "internalization (effect of 10^−9 M GnRH)", "setting": "HA-A261K h.XGnRHR", "value": "did not increase internalization"}, {"measurement": "receptor distribution (effect of GnRH)", "setting": "HA-A261K-h.XGnRHR", "value": "no measurable effect"}, {"measurement": "internalization (effect of 10^−9 M GnRH)", "setting": "HA-tagged mGnRHR [8]; 10^−9 M GnRH", "value": "increased"}]}]}
